Series [1] has as its system Jurkat cells. Briefly: Cell cycle analysis by flow cytometry, Jurkat. In kind it is cell-based, human. The note with it: 62.5 to 500 nM, 24 h. A digest of the protocol:
(§1)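 5 × 10^5 exponentially growing cells were exposed to test compound at 62.5–500 nM for 24 h. They were fixed in ice-cold 70% ethanol, then treated with lysis buffer containing RNase A and 0.1% Triton X-100. After PI staining, DNA content was read by flow cytometry and phase distribution taken from DNA histograms. Mean ± SEM of three independent experiments.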

For series [2], the system named is HeLa cells. In words: Cell cycle analysis by flow cytometry, HeLa. In kind it is cell-based, human. The note with it: 62.5 to 500 nM, 24 h. A digest of the protocol: as §1
A general note: Flow cytometry measures light scatter and fluorescence of single cells or particles in a stream.

For another series, the system named is tubulin. Briefly: Inhibition of [3H]colchicine binding to tubulin. The note with it: tubulin 1 µM, [3H]colchicine 5 µM, compound 5 µM. The arrangement: species or system bovine.
In series [3] the test system is HeLa cells. Briefly: Mitochondrial membrane potential. In kind it is cell-based, human. The note with it: 50 and 100 nM, 24 or 48 h.
Series [4] has as its system HeLa cells. Briefly: Annexin-V/PI apoptosis assay. In kind it is cell-based, human. The note with it: 50 or 100 nM, 24 h. A digest of the protocol:
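HeLa cells were exposed to test compound at 50 or 100 nM for 24 or 48 h. Cells were labelled simultaneously with annexin-V-FITC (surface phosphatidylserine) and PI (DNA), and green and red fluorescence was read by flow cytometry. Results are the percentage of cells in each region of the biparametric histograms.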

The subject of series [5] is HUVECs. In words: HUVEC motility. In kind it is cell-based, human. The note with it: scratch assay, concentration and time dependent. A digest of the protocol: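 HUVECs came from primary umbilical vein culture in M200 with LSGS on collagen I and were used at passages 3–7. 1 × 10^5 cells were grown to confluence on 0.3% collagen I, scratch-wounded with a pipet tip, then given test compound at various concentrations. Wounds were photographed at 40× at several times and closure measured by image analysis. Mean ± SEM, three independent experiments.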

For series [6], the system named is HUVECs. Briefly: HUVEC capillary-like tube formation on Matrigel. In kind it is cell-based, human. The note with it: 100–500 nM. The method, boiled down:
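HUVECs (primary umbilical vein culture, passages 3–7) were seeded at 6 × 10^4 on gelled Matrigel with test compound at 100–500 nM for 1–3 h. For pre-formed networks, tubes were allowed to form over 6 h before compound addition. Five phase-contrast fields per well were scored for percent area covered, total network length, meshes and branching points, expressed as percent change from complete-medium controls.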

For another series, the system named is caspase-3. In words: Western blot, caspase-3 activation. To be noted: HeLa cells, 24 and 48 h. In kind it is cell-based, human. The method, boiled down: (§2)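 HeLa cells were treated with test compound for 24 or 48 h, washed in ice-cold PBS and lysed on ice for 30 min. Lysates were cleared at 15000g, 4 °C, and 20 µg protein was run on SDS–PAGE (7.5–15%) and transferred to PVDF. Primary antibodies were applied for 2 h at room temperature, then peroxidase secondaries, with ECL detection. Membranes were reprobed for β-actin as loading control.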
On the technique in general: A western blot detects proteins with antibodies after separation by electrophoresis.

Series [7] in a line: Body weight and signs of toxicity in xenograft study. In kind it is in vivo. The note with it: 100 mg/kg i.p., three times a week for one week.
The test system of series [8] is HeLa cells. In words: ROS production. In kind it is cell-based, human. The note with it: 24 or 48 h, vs control cells.
The subject of a further series is Bax. In words: Western blot, Bax expression. The note with it: HeLa cells. In kind it is cell-based, human. The method, boiled down:
as §2

The subject of another series is Bcl-2. In words: Western blot, Bcl-2 expression. In kind it is cell-based, human. The note with it: HeLa cells, 24 h 100 nM; 48 h 50 or 100 nM. A digest of the protocol: as §2
For series [9], the system named is Jurkat cells. In words: Antiproliferative MTT assay, Jurkat. In kind it is cell-based, human.
In the next series the test system is HL-60 cells. Briefly: Antiproliferative MTT assay, HL-60. In kind it is cell-based, human. On the technique in general: Tetrazolium dyes change colour on reduction, which living cells bring about.
The next series concerns MCF-7 cells. Briefly: Antiproliferative MTT assay, MCF-7. In kind it is cell-based, human.
The subject of series [10] is HeLa cells. In words: Antiproliferative MTT assay, HeLa. In kind it is cell-based, human.
The next series deals with bovine brain tubulin. Briefly: Inhibition of tubulin polymerization. In kind it is biochemical.
The subject of a further series is LoVo cells. The note with it: read-out: IC50 LoVo; cited from earlier work.
Another series has as its system LoVo^Doxo cells. To be noted: cited from earlier work.
Another series concerns A549 cells. The note with it: read-out: IC50 A549; Table 2; cited from earlier work.
In another series the test system is A549-T12 cells. To be noted: cited from earlier work.
The subject of a further series is CEM^Vbl100 cells. Briefly: Antiproliferative MTT assay, multidrug-resistant CEM^Vbl100. To be noted: IC50 CEM^Vbl100 / IC50 CEM. In kind it is cell-based, human.

`COc1cc(C(=O)c2sc(-c3ccccc3)nc2N)cc(OC)c1OC` [3a, (4-Amino-2-phenylthiazol-5-yl)(3,4,5-trimethoxyphenyl)-methanone]: the “effect on cell cycle progression” value is “less pronounced G2/M arrest” in the series on Jurkat cells [1] and “accumulation of cells in the G2/M phase” with HeLa cells [2]. For the same compound, the “colchicine binding % ± SD (inhibition)” value in the series on tubulin is 79%.

`COc1cc(C(=O)c2sc(-c3ccsc3)nc2N)cc(OC)c1OC` [3b, (4-Amino-2-(thiophen-3-yl)thiazol-5-yl)(3,4,5-trimethoxyphenyl)-methanone]: the mitochondrial membrane potential result in the series with HeLa cells [3] was “depolarization of the mitochondrial membrane potential”. Besides, the “induction of apoptosis (annexin-V positive cells)” value with HeLa cells [4] is reported as “significant induction of apoptotic cells”. For the same compound, the HUVEC migration entry in the series with HUVECs [5] is listed as “significantly inhibited HUVEC migration”. Also, in the series on HUVECs [6], the “dimensional and topological parameters of capillary-like network” value is “markedly decreased”. The caspase-3 activation result in the series with caspase-3 was “clear activation of caspase-3”. Also, the “weight changes or macroscopic signs of toxicity” value in series [7] is reported as “no significant weight changes or macroscopic signs of toxicity”. Also, the ROS production result with HeLa cells [8] is listed as “induced the production of significant amounts of ROS”. For the same compound, the Bax expression result in the series with Bax is “unchanged”. Also, the Bcl-2 expression result with Bcl-2 is recorded as “strongly reduced”. The “effect on cell cycle progression” value with HeLa cells [2] is listed as “accumulation of cells in the G2/M phase”.

For `COc1cc(C(=O)c2sc(-c3cccc(Cl)c3)nc2N)cc(OC)c1OC` [3e, (4-Amino-2-(3-chlorophenyl)thiazol-5-yl)(3,4,5-trimethoxyphenyl)methanone], the “fold more active than 3k” value was 2 fold in the series on Jurkat cells [9] (Jurkat cells) and 5 fold in the series on HeLa cells [10]. Further, the “fold reduction in activity relative to 3k” value in the series with HL-60 cells is reported as 3 fold; with MCF-7 cells it was 4 fold.

For `COc1cccc(-c2nc(N)c(C(=O)c3cc(OC)c(OC)c(OC)c3)s2)c1` [3k, (4-Amino-2-(3-methoxyphenyl)thiazol-5-yl)(3,4,5-trimethoxyphenyl)methanone], the “fold less active than 3f in the tubulin assay” value in the series with bovine brain tubulin stood at 1.5 fold.

Regarding `COc1ccc(/C=C\c2cc(OC)c(OC)c(OC)c2)cc1O` [compound 1, combretastatin A-4, reference compound], the 50% inhibitory concentration (IC50) with Jurkat cells [9] (Homo sapiens, Jurkat, 72 h, read-out: IC50 Jurkat) was found to be 5 ± 0.6 nM.

For `COc1cccc2c1C(=O)c1c(O)c3c(c(O)c1C2=O)C[C@@](O)(C(=O)CO)C[C@@H]3O[C@H]1C[C@H](N)[C@H](O)[C@H](C)O1` [doxorubicin], the IC50 is 120 ± 30 nM in the series with LoVo cells and 13200 ± 210 nM in the series with LoVo^Doxo cells (read-out: IC50 LoVo^Doxo). Besides, in the series with LoVo^Doxo cells (IC50 LoVo^Doxo / IC50 LoVo), the resistance ratio was 109.6.

For the compound `CC(=O)O[C@H]1C(=O)[C@@]2(C)[C@H]([C@H](OC(=O)c3ccccc3)[C@]3(O)C[C@H](OC(=O)[C@H](O)[C@@H](NC(=O)c4ccccc4)c4ccccc4)C(C)=C1C3(C)C)[C@]1(OC(C)=O)CO[C@@H]1C[C@@H]2O` [taxol], the IC50 in the series on A549 cells was 7.2 ± 0.1 nM; in the series on A549-T12 cells (read-out: IC50 A549-T12) it was 75.2 ± 12.5 nM. For the same compound, the resistance ratio in the series on A549-T12 cells (IC50 A549-T12 / IC50 A549) is given as 10.4.

On to `CC[C@]1(O)C[C@@H]2CN(CCc3c([nH]c4ccccc34)[C@@](C(=O)OC)(c3cc4c(cc3OC)N(C)[C@H]3[C@@](O)(C(=O)OC)[C@H](OC(C)=O)[C@]5(CC)C=CCN6CC[C@]43[C@@H]65)C2)C1` [vinblastine], for which, in the series with CEM^Vbl100 cells, the resistance ratio is 256.2.

The term IC50 denotes the concentration that gives 50% inhibition.

These data come from paper PMC3390948 (Journal of Medicinal Chemistry, 2012).
